The structures appear in SMILES notation. In brackets after ≈: the same amount, converted by molar mass.

This experiment concerns Mycobacterium tuberculosis. As to the kind of experiment: Antimycobacterial against multidrug resistant Mycobacterium tuberculosis by agar dilution method. It is filed as functional. The essentials:
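Strain was an MDR-TB clinical isolate resistant to isoniazid and rifampicin, among other drugs. MIC read by agar dilution, run in triplicate.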

In general, MIC refers to the lowest concentration found to suppress growth. A higher MIC goes with weaker potency. `CC[C@@H](CO)NCCN[C@@H](CC)CO` [ETHAMBUTOL] had an MIC of 61.2 µM (≈ 12.5 µg/mL).
For `CN1CCC(=O)[C@]2(C1)[C@@H](c1ccc(Cl)cc1Cl)CN(C)[C@@]21C(=O)Nc2ccccc21` the value was 0.88 µM (≈ 0.391 µg/mL); for `NC(=O)c1cnccn1` [PYRAZINAMIDE], 406 µM (≈ 50 µg/mL); for `CN1CCC(=O)[C@]2(C1)[C@@H](c1ccccc1Cl)[C@@H]1CCCN1[C@@]21C(=O)Nc2ccccc21`, 3.58 µM (≈ 1.56 µg/mL).
`NNC(=O)c1ccncc1` [ISONIAZID] showed an MIC of 11.4 µM (≈ 1.56 µg/mL).
On to `CN1CCC(=O)[C@]2(C1)[C@@H](c1ccc(Cl)cc1Cl)[C@@H]1CCCN1[C@@]21C(=O)Nc2ccccc21`, for which the MIC is 1.66 µM (≈ 0.781 µg/mL). Against the preceding compound, the MIC is about 6.9-fold lower.

The values are drawn from ChEMBL document CHEMBL1153639, “A facile synthesis and antimycobacterial evaluation of novel spiro-pyrido-pyrrolizines and pyrrolidines” (2009).
